# Data as given in ChEMBL document CHEMBL1649119, “Daptomycin pharmacokinetics in adult oncology patients with neutropenic fever” (Antimicrob Agents Chemother, 2009).
# Tests used:
# [1] = Renal clearance in old healthy human at 4 mg/kg, iv administered as single dose 30 mins infusion; type: ADME, organism-based, Kidney; design: dose 4 mg/kg, route intravenous; settings: in vivo, read-out: CL_renal (converted)
# [2] = Plasma protein binding in human after 2 hrs; type: ADME, cell-free; settings: read-out: PPB (converted)
# Outline: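 Neutropenic-fever oncology patients received 6 mg/kg IV daptomycin; serum was drawn 0.5, 2 and 8 h after the end of infusion. Free drug was obtained by ultrafiltration (30,000-MW cutoff) and quantified by HPLC against a saline-matrix curve of 0.25–100 μg/ml, with total plasma drug also measured. Percent bound was (total − free)/total × 100; results are given as mean ± SD.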
# [3] = Half life in adult human with hepatic impairment at 6 mg/kg, iv administered as single dose 30 mins infusion; type: ADME, organism-based; design: dose 6 mg/kg, route intravenous; settings: in vivo
# [4] = Cmax in healthy human at 6 mg/kg, iv administered as 30 mins infusion every 24 hrs measured on day 7; type: ADME, organism-based; design: dose 6 mg/kg, route intravenous; settings: in vivo
# [5] = Clearance in adult human subjects at 6 mg/kg, iv administered as single dose 30 mins infusion; type: ADME, organism-based; design: dose 6 mg/kg, route intravenous; settings: in vivo
# [6] = Cmax in morbidly obese adult human at 4 mg/kg, iv administered as single dose 30 mins infusion; type: ADME, organism-based; design: dose 4 mg/kg, route intravenous; settings: in vivo
# [7] = Volume of distribution at steady state in adult human subjects at 6 mg/kg, iv administered as single dose 30 mins infusion; type: ADME, organism-based; design: dose 6 mg/kg, route intravenous; settings: in vivo, read-out: Vdss
# Enterococcus = test: Antimicrobial activity against Enterococcus; type: functional
# [8] = Half life in healthy human subjects at 8 mg/kg, iv administered as 30 mins infusion every 24 hrs measured on day 4; type: ADME, organism-based; design: dose 8 mg/kg, route intravenous; settings: in vivo
# [9] = Volume of distribution at steady state in nonobese adult human at 4 mg/kg, iv administered as single dose 30 mins infusion; type: ADME, organism-based; design: dose 4 mg/kg, route intravenous; settings: in vivo, read-out: Vdss
# [10] = Half life in nonobese human at 4 mg/kg, iv administered as single dose 30 mins infusion; type: ADME, organism-based; design: dose 4 mg/kg, route intravenous; settings: in vivo
# [11] = Clearance in healthy adult human at 6 mg/kg, iv administered as single dose 30 mins infusion; type: ADME, organism-based; design: dose 6 mg/kg, route intravenous; settings: in vivo
# [12] = Clearance in healthy human subjects at 8 mg/kg, iv administered as 30 mins infusion every 24 hrs measured on day 4; type: ADME, organism-based; design: dose 8 mg/kg, route intravenous; settings: in vivo
# [13] = Renal clearance in morbidly obese adult human at 4 mg/kg, iv administered as single dose 30 mins infusion; type: ADME, organism-based, Kidney; design: dose 4 mg/kg, route intravenous; settings: in vivo, read-out: CL_renal (converted)
# [14] = Drug excretion in nonobese human at 4 mg/kg, iv administered as single dose 30 mins infusion; type: ADME, organism-based; design: dose 4 mg/kg, route intravenous; settings: in vivo, read-out: Drug uptake
# [15] = Unbound fraction in healthy human plasma at 8 mg/kg, iv administered as 30 mins infusion every 24 hrs measured on day 7; type: ADME, organism-based; design: dose 8 mg/kg, route intravenous
# [16] = Apparent volume of distribution during terminal phase in healthy human at 4 mg/kg, iv administered as 30 mins infusion every 24 hrs measured on day 7; type: ADME, organism-based; design: dose 4 mg/kg, route intravenous; settings: in vivo
# [17] = Cmax in healthy human subjects at 8 mg/kg, iv administered as 30 mins infusion every 24 hrs measured on day 4; type: ADME, organism-based; design: dose 8 mg/kg, route intravenous; settings: in vivo
# [18] = Plasma concentration in morbidly obese adult human at 4 mg/kg, iv administered as single dose 30 mins infusion measured after 24 hrs; type: ADME, organism-based; design: dose 4 mg/kg, route intravenous
# Homo sapiens [19] = test: Unbound clearance in healthy human at 6 mg/kg, iv administered as 30 mins infusion every 24 hrs measured on day 7; type: ADME, organism-based; design: dose 6 mg/kg, route intravenous; settings: in vivo
# [20] = Cmax in young healthy human at 4 mg/kg, iv administered as single dose 30 mins infusion; type: ADME, organism-based; design: dose 4 mg/kg, route intravenous; settings: in vivo
# Homo sapiens [21] = test: Apparent volume of distribution during terminal phase in healthy human subjects at 6 mg/kg, iv administered as 30 mins infusion every 24 hrs measured on day 1; type: ADME, organism-based; design: dose 6 mg/kg, route intravenous; settings: in vivo
# [22] = Plasma concentration in old healthy human at 4 mg/kg, iv administered as single dose 30 mins infusion measured after 24 hrs; type: ADME, organism-based; design: dose 4 mg/kg, route intravenous
# [23] = Clearance in healthy human subjects at 10 mg/kg, iv administered as 30 mins infusion every 24 hrs measured on day 4; type: ADME, organism-based; design: dose 10 mg/kg, route intravenous; settings: in vivo
# [24] = Mean residence time in healthy human at 4 mg/kg, iv administered as single dose 30 mins infusion; type: ADME, organism-based; design: dose 4 mg/kg, route intravenous; settings: in vivo
# [25] = AUC (0 to infinity) in healthy human at 4 mg/kg, iv administered as 30 mins infusion every 24 hrs measured on day 7; type: ADME, organism-based; design: time infinity, dose 4 mg/kg, route intravenous; settings: plasma
# Homo sapiens [26] = test: Volume of distribution at steady state in healthy human at 4 mg/kg, iv administered as single dose 30 mins infusion; type: ADME, organism-based; design: dose 4 mg/kg, route intravenous; settings: in vivo, 0.5 h
# [27] = Plasma concentration in cancer patient with neutropenic fever at 6 mg/kg, iv administered as 30 mins infusion every 24 hrs measured after 24 hrs; type: ADME, organism-based; design: dose 6 mg/kg, route intravenous; settings: human
# Outline: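 29 adult oncology patients with neutropenic fever received 6 mg/kg (total body weight) daptomycin as a 30-min IV infusion every 24 h. Plasma was sampled predose, at end of infusion, and 0.5, 1, 2, 4, 8, 12 and 24 h after infusion start. Total drug was measured by validated HPLC (linear 1–100 μg/ml, detection limit 1 μg/ml). Tmax was the observed value, analysed noncompartmentally.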
# [28] = AUC (0 to infinity) in healthy human at 4 mg/kg, iv administered as single dose 30 mins infusion; type: ADME, organism-based; design: time infinity, dose 4 mg/kg, route intravenous; settings: plasma
# [29] = Cmax in nonobese human at 4 mg/kg, iv administered as single dose 30 mins infusion; type: ADME, organism-based; design: dose 4 mg/kg, route intravenous; settings: in vivo
# [30] = Drug excretion in young healthy human urine assessed as unchanged drug at 4 mg/kg, iv administered as single dose 30 mins infusion; type: ADME, organism-based; design: dose 4 mg/kg, route intravenous; settings: read-out: Drug uptake
# [31] = Cmax in cancer patient with neutropenic fever at 6 mg/kg, iv administered as 30 mins infusion every 24 hrs; type: ADME, organism-based; design: dose 6 mg/kg, route intravenous; settings: human, in vivo
# Outline: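 First 6 mg/kg dose given over 30 min IV (q24h) to 29 neutropenic febrile adult cancer patients. Serial plasma was taken predose, at end of infusion, and at 0.5–24 h. Total concentration was measured by validated HPLC (limit of detection 1 μg/ml). Cmax is the observed peak value, reported as mean ± SD and range.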
# [32] = AUC (0 to infinity) in healthy human subjects at 8 mg/kg, iv administered as 30 mins infusion every 24 hrs measured on day 4; type: ADME, organism-based; design: dose 8 mg/kg, route intravenous, time infinity; settings: plasma
# [33] = AUC (0 to infinity) in healthy adult human at 6 mg/kg, iv administered as single dose 30 mins infusion; type: ADME, organism-based; design: dose 6 mg/kg, route intravenous, time infinity; settings: plasma
# [34] = AUC (0 to infinity) in healthy human subjects at 12 mg/kg, iv administered as 30 mins infusion every 24 hrs measured on day 1; type: ADME, organism-based; design: time infinity, dose 12 mg/kg, route intravenous; settings: plasma
# [35] = Renal clearance in nonobese human at 4 mg/kg, iv administered as single dose 30 mins infusion; type: ADME, organism-based, Kidney; design: dose 4 mg/kg, route intravenous; settings: in vivo, read-out: CL_renal (converted)
# [36] = Unbound fraction in healthy human plasma at 8 mg/kg, iv administered as 30 mins infusion every 24 hrs measured on day 1; type: ADME, organism-based; design: dose 8 mg/kg, route intravenous
# [37] = Cmax in healthy adult human at 6 mg/kg, iv administered as single dose 30 mins infusion; type: ADME, organism-based; design: dose 6 mg/kg, route intravenous; settings: in vivo
# [38] = Cmax in healthy human at 6 mg/kg, iv administered as 30 mins infusion every 24 hrs measured on day 1; type: ADME, organism-based; design: dose 6 mg/kg, route intravenous; settings: in vivo
# [39] = Renal clearance in healthy adult human at 6 mg/kg, iv administered as single dose 30 mins infusion; type: ADME, organism-based, Kidney; design: dose 6 mg/kg, route intravenous; settings: in vivo, read-out: CL_renal (converted)
# [40] = Half life in healthy human subjects at 10 mg/kg, iv administered as 30 mins infusion every 24 hrs measured on day 4; type: ADME, organism-based; design: dose 10 mg/kg, route intravenous; settings: in vivo
# [41] = Cmax in healthy human at 4 mg/kg, iv administered as 30 mins infusion every 24 hrs measured on day 7; type: ADME, organism-based; design: dose 4 mg/kg, route intravenous; settings: in vivo
# [42] = Clearance in healthy human at 8 mg/kg, iv administered as 30 mins infusion every 24 hrs measured on day 1; type: ADME, organism-based; design: dose 8 mg/kg, route intravenous; settings: in vivo
structure (smiles),measurement,setting,value
CCCCCCCCCC(=O)N[C@@H](Cc1c[nH]c2ccccc12)C(=O)N[C@H](CC(N)=O)C(=O)N[C@@H](CC(=O)O)C(=O)N[C@@H]1C(=O)NCC(=O)N[C@@H](CCCN)C(=O)N[C@@H](CC(=O)O)C(=O)N[C@H](C)C(=O)N[C@@H](CC(=O)O)C(=O)NCC(=O)N[C@H](CO)C(=O)N[C@@H]([C@H](C)CC(=O)O)C(=O)N[C@@H](CC(=O)c2ccccc2N)C(=O)O[C@@H]1C,CL renal at 0.5 h,[1],0.0712 mL/min/kg
same,fraction unbound at 2 h,[2],0.063
same,half-life,[3],8.97 h
same,Cmax,[4],98.6 µg/mL
same,clearance,[5],0.109 mL/min/kg
same,Cmax,[6],67 µg/mL
same,Vd,[7],0.08 L/kg
same,MIC90,Enterococcus,2 µg/mL
same,half-life,[8],8.3 h
same,Vd,[9],0.13 L/kg
same,half-life,[10],8.04 h
same,clearance,[11],0.171 mL/min/kg
same,clearance,[12],0.15 mL/min/kg
same,CL renal at 0.5 h,[13],0.134 mL/min/kg
same,dose excreted at 0.5 h,[14],48.6%
same,fraction unbound at 7 day,[15],0.09
same,Vd,[16],0.096 L/kg
same,Cmax,[17],123 µg/mL
same,concentration at 24 h,[18],5.88 µg/mL
same,CL,Homo sapiens [19],0.997 mL/min/kg
same,Cmax,[20],42.3 µg/mL
same,Vd,Homo sapiens [21],0.1059 L/kg
same,concentration at 24 h,[22],6.38 µg/mL
same,clearance,[23],0.147 mL/min/kg
same,MRT,[24],10.9 h
same,AUC(0-inf),[25],494 µg·h/mL
same,Vdss,Homo sapiens [26],6057 mL
same,concentration at 24 h,[27],5.67 µg/mL
same,AUC(0-inf),[28],530 µg·h/mL
same,Cmax,[29],53.2 µg/mL
same,dose excreted at 0.5 h,[30],42.3%
same,Cmax,[31],48.9 µg/mL
same,AUC(0-inf),[32],858 µg·h/mL
same,AUC(0-inf),[33],598 µg·h/mL
same,AUC(0-inf),[34],1270 µg·h/mL
same,CL renal at 0.5 h,[35],0.098 mL/min/kg
same,fraction unbound at 1 day,[36],0.09
same,Cmax,[37],82 µg/mL
same,Cmax,[38],86.4 µg/mL
same,CL renal at 0.5 h,[39],0.064 mL/min/kg
same,half-life,[40],7.9 h
same,Cmax,[41],57.8 µg/mL
same,clearance,[42],0.12 mL/min/kg
